Test results: ChEMBL document CHEMBL2390859, “Solid phase synthesis and biological evaluation of probestin as an angiogenesis inhibitor” (Bioorg Med Chem Lett, 2013)
The source made the active and inactive calls.

Experiments:
MDA-MB-435 [1] = experiment: Antitumor activity against human MDA-MB-435 cells xenografted in chicken embryo chorioallantoic membrane assessed as inhibition of tumor volume at 20 mg/kg measured after 2 days; assay type: functional, organism-based; design: dose 20 mg/kg
Outline: (§1)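 Under the vascularized CAM of 10-day-old chicken embryos, 500,000 human breast carcinoma MDA-MB-435 cells were implanted. Embryos were dosed systemically with 20 mg/kg on days one and two. Tumor growth and vascularity were assessed, with 8–10 separate CAMs per group.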

MDA-MB-435 [2] = experiment: Antiangiogenic activity in human MDA-MB-435 cells xenografted in chicken embryo chorioallantoic membrane assessed as inhibition of blood vessel formation at 20 mg/kg measured after 2 days; assay type: functional, organism-based; design: dose 20 mg/kg; outline: as §1
Gallus gallus [3] = experiment: Antiangiogenic activity in chicken embryo chorioallantoic membrane assessed as inhibition of VEGF-induced blood vessel formation at 25 uM applied topically to filter paper surface after 48 hrs by stereo microscopic analysis; assay type: functional, tissue-based
Outline: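 CAM of 10-day-old chicken embryos; angiogenesis induced with filter discs soaked in VEGF, test agent applied alongside. 8–10 separate CAMs per group.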

[4] = Acute toxicity in ip dosed CDF mouse; assay type: organism-based; settings: in vivo
[5] = Toxicity in ip dosed BalbC mouse assessed as body weight loss administered 3 times per week measured over 6 weeks; assay type: organism-based; settings: in vivo
Outline: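 Female BalbC mice, 10 weeks old and healthy, in groups of four, dosed ip at 50, 100, 200 and 300 mg/kg three times weekly. Body weight was tracked over 6 weeks, with observation for acute distress during the first 96 h after injection. MTD was defined as significant weight loss over 6 weeks (P <0.05, one-way ANOVA with Neuman–Keuls post test).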

Mus musculus = experiment: Toxicity in BalbC mouse assessed as body weight loss at 50 to 200 mg/kg, ip administered 3 times per week measured over 6 weeks; assay type: organism-based; design: dose 50-200 mg/kg, route intraperitoneal; settings: in vivo, 1008 h
Outline: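 Healthy female BalbC mice, 10 weeks old, in groups of four, dosed intraperitoneally at 50, 100, 200 or 300 mg/kg three times weekly. Weights were tracked over 6 weeks and acute distress was watched for during the first 96 h. Significant weight loss over 6 weeks (P <0.05, one-way ANOVA with Neuman–Keuls post test) was the MTD criterion.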

[6] = Toxicity in chicken embryo chorioallantoic membrane assessed as effect on blood vessel at 10 uM applied topically to filter paper surface after 48 hrs by stereo microscopic analysis; assay type: tissue-based, Gallus gallus; settings: in vivo
Gallus gallus [7] = species: Gallus gallus; settings: Chorioallantoic membrane, 10 uM

SMILES | inhibition (MDA-MB-435 [1]) | inhibition (MDA-MB-435 [2]) | inhibition (Gallus gallus [3]) | LD50 [4] [mg/kg] | MTD at 1008 h [5] [mg/kg] | Activity (Mus musculus) | Activity [6] | inhibition (Gallus gallus [7])
CCN(CC)CCNC(=O)c1c(C)[nH]c(/C=C2\C(=O)Nc3ccc(F)cc32)c1C | Active | Active | Active | – | – | – | – | –
CC(C)C[C@H](NC(=O)[C@@H](O)[C@H](N)Cc1ccccc1)C(=O)O | Active | Active | – | – | – | – | – | –
CC(C)C[C@H](NC(=O)[C@@H](O)[C@H](N)Cc1ccccc1)C(=O)N1CCC[C@H]1C(=O)N1CCC[C@H]1C(=O)O [PROBESTIN] | Active | Active | – | > 250 | 300 | Non-toxic | Non-toxic | Active
